# This is one part of a sample in which hits are shown more often than they occur.
# NOD2-RIPK2 inh: inhibitors of human NOD2-RIPK2 interaction. O43353. CHO BLA complementation NOD2-RIPK2, CCF4 ratio. inhibition, % at 4.98 µM. 360,000 tested, 0.38% active; in the data active = inhibition above about 21%;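 also: 0% = vehicle only and 100% = reference blocker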
# Target sequence (O43353 whole entry, looked up): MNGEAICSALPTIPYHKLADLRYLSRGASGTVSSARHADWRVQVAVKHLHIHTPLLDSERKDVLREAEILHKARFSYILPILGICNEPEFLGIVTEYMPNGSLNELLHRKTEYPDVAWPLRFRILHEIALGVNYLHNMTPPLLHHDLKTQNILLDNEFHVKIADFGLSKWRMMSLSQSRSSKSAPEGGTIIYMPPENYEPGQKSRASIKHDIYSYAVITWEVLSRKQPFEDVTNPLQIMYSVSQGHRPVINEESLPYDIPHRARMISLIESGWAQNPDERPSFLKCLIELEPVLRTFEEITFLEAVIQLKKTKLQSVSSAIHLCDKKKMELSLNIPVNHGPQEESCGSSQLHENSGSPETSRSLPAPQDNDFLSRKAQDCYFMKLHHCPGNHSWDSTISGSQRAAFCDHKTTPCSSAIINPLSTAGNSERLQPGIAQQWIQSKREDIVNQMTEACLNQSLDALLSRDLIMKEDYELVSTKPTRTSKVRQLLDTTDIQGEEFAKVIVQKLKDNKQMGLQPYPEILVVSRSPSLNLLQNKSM
# UPR CHOP act: activators of apoptotic arm of unfolded protein response (CHOP); 330,000 tested, 0.34% active; CHO-CHOP luciferase reporter, UPR activation, luminescence; percent of tunicamycin response over DMSO baseline; activation, % at 10 µM;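 active = at 10 µM dose, activation of 40% or more, normalized to positive control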;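 also: 100% = tunicamycin at 10 µg/mL and 0% = DMSO alone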
#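 assay system = CHO CHOP reporter cells | amount = 500 CHO-CHOP cells per well | buffer or medium = F12 with 10% FBS | incubation = 16-18 h cell attachment, then 6 h compound exposure, 37 °C | detection = luminescence read with Steady-Glo | read-out = percent activation relative to tunicamycin control | controls = tunicamycin high control, DMSO low control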
# TLR4 MyD88 comp: inhibitors of human TLR4-MyD88 binding; HeLa CL3-4 TLR4/MyD88 BLA complementation, FRET ratio; 200,000 tested, 0.18% active; inhibition, % at 8.4 µM; O00206+Q99836; in the data active = inhibition above about 25%;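 also: 0% = vehicle and 100% = reference inhibitor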
# TLR9-MyD88 block: blocks human TLR9 binding to MyD88 | 340,000 tested, 0.21% active | inhibition, % at 4.98 µM | CHO BLA complementation TLR9-MyD88, CCF4 FRET ratio;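 active = inhibition above the mean over all tested compounds plus 3 SD, cut at about 21% in these data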;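 also: 0% = DMSO only wells and 100% = clavulanate BLA inhibitor control wells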
# UPR XBP1 act: adaptive UPR (XBP1) activation | CHO-XBP1 luciferase reporter, IRE1-XBP1 UPR activation, luminescence; percent of tunicamycin response, DMSO as zero | AID 463104 | 330,000 tested, 0.33% active | activation, % at 20 µM;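 active = versus positive control, 20 µM dose yields 30% or more activation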;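 also: 100% = tunicamycin at 10 µg/mL and 0% = DMSO only wells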
#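 Assay system: CHO-XBP1 luciferase reporter cells; Schedule: 6 h treatment, 37 °C; Detection: glow luminescence from Steady-Glo reagent; Benchmarks: high control tunicamycin 10 µg/mL final, low control DMSO vehicle only.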
# CHOP inh: CHOP inhibition in unfolded protein response; CHO-K1 CHOP-promoter luciferase, tunicamycin-induced, 15-18 h; inhibition, % at 10 µM; 220,000 tested, 3.8% active; AID 2732;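 active = compounds that reduced the stress-induced luciferase reporter signal by more than about 70% of percent inhibition, limit read from the data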;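 also: 0% = tunicamycin plus vehicle and 100% = wells without tunicamycin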
# CHOP inh conf: confirmation of CHOP induction inhibitors. shares compounds with CHOP inh. CHO-CHOP promoter luciferase reporter, tunicamycin-induced, luminescence. inhibition, % at 10 µM. 2,100 tested, 45% active;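 active = mean of three repeat readings of reporter signal inhibition above a set limit, cut at about 70% in these data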;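 also: 0% = tunicamycin plus vehicle and 100% = wells lacking tunicamycin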
# * hit, by the source's call; · = no result shown.
SMILES,NOD2-RIPK2 inh,UPR CHOP act,TLR4 MyD88 comp,TLR9-MyD88 block,UPR XBP1 act,CHOP inh,CHOP inh conf
CNCC(O)COc1ccccc1 (configuration not stated),3.9,-1.2,1.2,-4.7,2.5,104.1*,4.8
COc1cccc(-c2nc3nc(C)cc(C)n3c2NCc2ccccc2)c1,-3.4,·,·,·,·,·,·
COc1ccccc1-c1cnc(C(O)c2cc(Cl)cc(Cl)c2)[nH]1 (configuration not stated),8.4,·,·,·,·,·,·
CN1CCN(c2ccc(S(=O)(=O)N3CCCCC3)cc2NC(=O)CSC(C)(C)C)CC1,1.3,·,·,1.1,·,·,·
COc1cccc(NC(=O)C2(C)CCN2CC2CCCCC2)c1 (configuration not stated),-4.8,·,·,·,·,·,·
Cc1ccc2cc(NC(=O)C3(C)CCN3CC(C)C)ccc2n1 (configuration not stated),8.0,·,·,·,·,·,·
CC(C)c1ccc(O)c(NC(=S)NC(=O)CCc2ccccc2)c1,8.4,-0.1,1.4,2.6,-1.0,106.3*,110.1*
CCOC(=O)c1c(NC(=O)c2ccco2)sc2c1CCCC2,2.6,-1.4,2.4,2.9,0.0,4.1,·
Cc1nn(-c2ccccc2)c(C)c1/C=N/n1c(-c2ccc(Cl)cc2)n[nH]c1=S,4.1,0.2,7.3,-4.4,8.9,103.0*,47.7
COC(=O)c1sc(N)c(C(=O)OC)c1Cn1ncc(Cl)c(Cl)c1=O,0.3,34.6,·,-1.4,-5.8,·,·
O=C1c2ccccc2C(c2nnnn2-c2ccc3c(c2)OCCO3)N1CCOc1ccccc1 (configuration not stated),2.6,·,·,·,·,·,·
O=C(O)CSCC(=O)Nc1ccc(C2CCCCC2)cc1,1.9,-8.4,-0.4,5.8,-4.7,98.9*,107.5*
Cc1ccc(SCC(=O)NC2CCCCCC2)cc1,2.8,1.7,·,1.6,-1.4,·,·
CN1CCN(C2=C(Cl)C(=O)C(c3cnc(N4CCCCC4)s3)=C(Cl)C2=O)CC1,7.7,-0.7,-0.5,3.6,-7.9,100.4*,-17.6
CCc1nnc(NC(=O)CSc2nc3c(c(=O)n2C)SC(C)C3)s1 (configuration not stated),-7.1,-0.5,-7.6,-2.2,1.3,23.0,·
O=C(Nc1nnc(-c2ccccc2Cl)o1)c1ccc(S(=O)(=O)N2CCCCCC2)cc1,·,12.9,6.6,·,2.9,61.4,·
CSc1ccc(/C=N/n2c(Cc3ccc(Br)cc3)n[nH]c2=S)cc1,-9.1,2.2,4.9,-0.8,-3.3,101.1*,29.7
Cc1cccc(CN(CC(=O)N/N=C/c2ccco2)S(=O)(=O)c2ccc(Cl)cc2)c1,-0.9,-0.3,-3.7,-8.3,-4.6,-1.2,·
Cc1cc(C)cc(OC2CCCCC2NS(=O)(=O)c2ccccc2)c1 (configuration not stated),4.4,-0.9,3.0,-12.6,-0.4,99.4*,69.9*
CCc1ccc(OCC(=O)NC(NC(=S)Nc2ccc(C)cc2C)C(Cl)(Cl)Cl)cc1 (configuration not stated),2.8,2.7,2.7,1.6,2.1,108.1*,113.3*
CCCNC(=O)C1(C)CCCN(Cc2ccsc2)C1 (configuration not stated),-3.4,·,·,·,·,·,·
C/C(=N\N=C(/N)SC1CC(=O)N(c2ccc(Cl)c(Cl)c2)C1=O)c1cccs1 (configuration not stated),-4.6,-0.4,1.0,-0.4,-0.5,109.9*,18.6
CCC1CCCCN1c1nc(-c2ccncc2)nc2ccccc12 (configuration not stated),-7.6,1.5,-9.9,-5.2,3.6,99.4*,14.9
Cc1nn(Cc2ccc(Cl)cc2)c(C)c1NC(=O)c1cc(-c2ccc3c(c2)OCO3)on1,1.2,-0.4,4.0,-2.8,-2.8,101.8*,62.1
CC(N)c1csc(Nc2ccc(S(C)(=O)=O)cc2)n1 (configuration not stated),5.5,·,·,·,·,·,·
CC1(C(=O)Nc2ccc(Cl)c(Cl)c2)CCN1CCc1ccccc1 (configuration not stated),5.7,·,·,·,·,·,·
Cc1ccc(C(C(=O)NCc2ccco2)N(C(=O)CNC(=O)c2cccs2)c2c(C)cccc2C)cc1 (configuration not stated),-11.3,4.6,-1.2,0.6,18.7,100.7*,80.4*

# High-throughput results as filed in PubChem.
